The values that follow come from publication PMC10357533 (ACS Omega, 2023).

As usually defined, the IC50 is the point on the concentration scale where inhibition reaches its midpoint. By LC50 is commonly meant the concentration lethal to half of the exposed cells or organisms. A low value points to greater toxicity. One may read the mortality as the share of the test organisms that died.

In series [1] the target is electric eel (Electrophorus electricus) AChE (Electrophorus electricus, UniProt O42275). The series is described as follows: Acetylcholinesterase. The following applies: for inhibition at 4 µg/mL / inhibition at 20 µg/mL / inhibition at 100 µg/mL / inhibition at 250 µg/mL: read-out: AChE inhibitory activity. The format is biochemical. In outline: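 Electric eel AChE (0.25 IU/mL) was mixed with pH 8 phosphate buffer and test compound solution (500, 100, 20 or 4 μg/mL, diluted in water from DMSO stock) and held 15 min at 25 °C. DTNB (2.5 mM) and acetylthiocholine iodide (2.5 mM) were added, followed by 10 min more at 25 °C. Absorbance was read at 405 nm. Galantamine was the positive control, run in triplicate plates.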
Sequence of electric eel (Electrophorus electricus) AChE (O42275 24-633): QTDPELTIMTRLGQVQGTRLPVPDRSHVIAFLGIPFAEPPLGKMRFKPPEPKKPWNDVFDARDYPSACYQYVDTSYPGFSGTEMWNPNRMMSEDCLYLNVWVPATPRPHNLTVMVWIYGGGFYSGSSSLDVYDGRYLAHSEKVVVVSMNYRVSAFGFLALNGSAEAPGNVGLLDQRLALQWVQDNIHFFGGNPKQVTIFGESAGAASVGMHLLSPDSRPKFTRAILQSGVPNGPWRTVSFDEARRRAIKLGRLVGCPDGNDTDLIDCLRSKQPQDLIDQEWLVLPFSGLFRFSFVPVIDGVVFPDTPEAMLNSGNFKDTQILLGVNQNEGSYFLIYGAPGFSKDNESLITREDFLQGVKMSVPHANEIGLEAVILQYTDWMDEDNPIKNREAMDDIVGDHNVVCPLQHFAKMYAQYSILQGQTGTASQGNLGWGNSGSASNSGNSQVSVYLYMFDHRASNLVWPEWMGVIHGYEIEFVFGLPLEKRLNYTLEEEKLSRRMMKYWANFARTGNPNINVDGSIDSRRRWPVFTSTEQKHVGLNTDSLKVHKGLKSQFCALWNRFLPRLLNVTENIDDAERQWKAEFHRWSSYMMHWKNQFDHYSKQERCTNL

A short description of series [2]: Solubility of compounds for larvicidal testing. Particulars: larvicidal test, compounds dissolved in DMSO. The format is physicochemical.
Series [3] deals with Aedes aegypti larvae. The series is described as follows: Mosquito larvicidal assay. The format is in vivo. The following applies: for LC50: Aedes aegypti; for LC90: (95% confidence limits). The method in brief:
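Larvae came from later generations of a wild-derived Ae. aegypti colony kept at 25 ± 2 °C, 65–75% RH and 12:12 h light/dark. Twenty larvae per 150 mL of test solution were exposed at 100 down to 1.5625 μg/mL (twofold steps plus 75), with DMSO as vehicle. Controls were permethrin and DMSO (1 mL/150 mL). Mortality was scored at 24–96 h over four independent experiments.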

For series [4], the system named is M. separata. The following applies: at 5 μg/mL concentration; cited from earlier work.
The test system of series [5] is Anopheles arabiensis. Particulars: compared with temephos; cited from earlier work.
In series [6] the test system is Plutella xylostella. The following applies: at 500 μg/mL; cited from earlier work.

Values after ≈ are worked out from the molar mass of the structure shown. “Also recorded” adds a separate entry of the source.

Turning to `Cc1ccccc1NC(=O)Cn1c(C)nc2ccccc2c1=O` [4g, 2-(2-Methyl-4-oxoquinazolin-3(4H)-yl)-N-(o-tolyl)acetamide], in series [1], the midpoint of inhibition, the IC50, lay at 488 µM; the inhibition at 4 µg/mL was -1.33%; the inhibition at 20 µg/mL turned out to be 13.4%; the inhibition at 100 µg/mL stood at 34.6%. The inhibition at 250 µg/mL in series [1] worked out at 73.1%. Besides, in series [2], the solubility entry is given as “insoluble; also recorded: not soluble”.

In the case of `Cc1nc2ccccc2c(=O)n1CC(=O)Nc1cccc(Cl)c1` [4c, N-(3-Chlorophenyl)-2-(2-methyl-4-oxoquinazolin-3(4H)-yl)acetamide], in series [1], the IC50 is 231 µM, the inhibition at 4 µg/mL turned out to be 15.4%, the inhibition at 20 µg/mL worked out at 29.3% and the inhibition at 100 µg/mL turned out to be 56.5%. Besides, the inhibition at 250 µg/mL in series [1] is 97.8%. This compound displayed an LC50 in series [3] (24 h) of 15.1 µg/mL (≈ 45.9 µM). Further, in series [3] (48 h), the LC50 was found to be 10.1 µg/mL (≈ 30.8 µM). Besides, the LC50 in series [3] (72 h) is 4.42 µg/mL (≈ 13.5 µM). The LC50 in series [3] (96 h) worked out at 1.8 µg/mL (≈ 5.49 µM).

`Cc1cc(Cl)cc2c1NC(c1cc(Br)nn1-c1ncccc1Cl)N(C)C2=O` (centres unmarked) [2-(3-bromo-1-(3-chloropyridine-)-2-yl)-1H-pyrazol-5-yl-6-chloro-3,8-dimethyl-2,3-dihydroquinazolin-4(1H)-one]: the mortality in series [4] was 80%.

As for `Cc1nc2ccccc2c(=O)n1CC(=O)Nc1ccccc1Cl` [4d, N-(2-Chlorophenyl)-2-(2-methyl-4-oxoquinazolin-3(4H)-yl)acetamide], in series [1], the IC50 was 462 µM, the inhibition at 4 µg/mL amounted to 7.58%, the inhibition at 20 µg/mL was found to be 19.2% and the inhibition at 100 µg/mL was found to be 36.5%. In series [1], the inhibition at 250 µg/mL is 70.3%. In series [3] (24 h), the LC50 amounted to 52.4 µg/mL (≈ 160 µM). For the same compound, the LC50 in series [3] (48 h) worked out at 22.7 µg/mL (≈ 69.3 µM). In series [3] (72 h), this compound yielded an LC50 of 4.2 µg/mL (≈ 12.8 µM).

Consider `COc1ccc(NC(=O)Cn2c(C)nc3ccccc3c2=O)cc1` [4e, N-(4-Methoxyphenyl)-2-(2-methyl-4-oxoquinazolin-3(4H)-yl)acetamide], for which the LC90 is on record as 25.81 (21.16–33.50) μg/mL in series [3] (24 h exposure), 16.26 (12.95–22.06) μg/mL in series [3] (48 h exposure), 12.27 (9.67–17.09) μg/mL in series [3] (72 h exposure) and 7.414 (5.780–10.598) μg/mL in series [3] (96 h exposure). Further, the LC50 was 9.25 µg/mL (≈ 28.6 µM) in series [3] (24 h), 4.27 µg/mL (≈ 13.2 µM) in series [3] (48 h), 2.76 µg/mL (≈ 8.52 µM) in series [3] (72 h) and 1.28 µg/mL (≈ 3.96 µM) in series [3] (96 h).

Consider `Cc1nc2ccccc2c(=O)n1CC(=O)Nc1ccc([N+](=O)[O-])cc1` [4i, 2-(2-Methyl-4-oxoquinazolin-3(4H)-yl)-N-(4-nitrophenyl)acetamide], for which, in series [1], the 50% inhibitory concentration (IC50) is 454 µM, the inhibition at 4 µg/mL came to 2.5%, the inhibition at 20 µg/mL was 6.08% and the inhibition at 100 µg/mL worked out at 35.5%. Further, in series [1], the inhibition at 250 µg/mL amounted to 75.6%. Moreover, the solubility result in series [2] is “insoluble; also recorded: not soluble”.

`Cc1nc2ccccc2c(=O)n1CC(=O)Nc1ccc(Cl)cc1` [4b, N-(4-Chlorophenyl)-2-(2-methyl-4-oxoquinazolin-3(4H)-yl)acetamide]: the half-maximal inhibitory concentration (IC50) in series [1] was 500 µM. Also, the inhibition at 4 µg/mL in series [1] was 18.1%. In series [1], the inhibition at 20 µg/mL was 26.6%. Besides, in series [1], the inhibition at 100 µg/mL stood at 34.7%. For the same compound, the inhibition at 250 µg/mL in series [1] was 72.9%. Also, the results for the LC90 in series [3] (24 h exposure), in series [3] (48 h exposure) and in series [3] (72 h exposure) were 31.11 (26.90–37.20) μg/mL, 7.610 (6.607–9.160) μg/mL and 6.945 (6.055–8.327) μg/mL, respectively. Besides, the LC50 in series [3] (24 h) came out at 12.7 µg/mL (≈ 38.7 µM); in series [3] (48 h) it was 3.64 µg/mL (≈ 11.1 µM); in series [3] (72 h), 3.48 µg/mL (≈ 10.6 µM).

For the compound `Cc1ccc(NC(=O)Cn2c(C)nc3ccccc3c2=O)cc1` [4f, 2-(2-Methyl-4-oxoquinazolin-3(4H)-yl)-N-(p-tolyl)acetamide], in series [1], half-maximal inhibition (IC50) was put at 186 µM, the inhibition at 4 µg/mL came to 17.6%, the inhibition at 20 µg/mL was 34.2% and the inhibition at 100 µg/mL amounted to 62.8%. For the same compound, the inhibition at 250 µg/mL in series [1] was determined as 98.9%. For the same compound, in series [3] (24 h exposure), the LC90 was 14.67 (13.22–16.69) μg/mL. For the same compound, the LC90 in series [3] (48 h exposure) is given as 14.33 (12.51–17.09) μg/mL. The LC90 in series [3] (72 h exposure) is 11.29 (9.56–14.17) μg/mL. In series [3] (24 h), this compound returned an LC50 of 8.67 µg/mL (≈ 28.2 µM). In series [3] (48 h), this compound came in with an LC50 of 5.92 µg/mL (≈ 19.3 µM). Also, the LC50 in series [3] (72 h) was 2.08 µg/mL (≈ 6.78 µM).

For the compound `Cc1nc2ccccc2c(=O)n1CC(=O)Nc1ccc(Br)cc1` [4a, N-(4-Bromophenyl)-2-(2-methyl-4-oxoquinazolin-3(4H)-yl)acetamide], the IC50 in series [1] was 714 µM. In addition, the inhibition at 4 µg/mL in series [1] was 3.75%. In series [1], the inhibition at 20 µg/mL was 14%. Besides, the inhibition at 100 µg/mL in series [1] is 28.6%. For the same compound, the inhibition at 250 µg/mL in series [1] turned out to be 48.5%. Further, the LC90 in series [3] (24 h exposure) is reported as 8.528 (7.729–9.730) μg/mL; in series [3] (48 h exposure) it was 6.396 (5.755–7.334) μg/mL; in series [3] (72 h exposure), 5.273 (4.620–6.340) μg/mL; in series [3] (96 h exposure), 4.470 (3.864–5.530) μg/mL. Moreover, the LC50 was 5.82 µg/mL (≈ 15.6 µM) in series [3] (24 h), 3.66 µg/mL (≈ 9.84 µM) in series [3] (48 h), 2.26 µg/mL (≈ 6.07 µM) in series [3] (72 h) and 1.49 µg/mL (≈ 3.99 µM) in series [3] (96 h).

For the compound `COC(=O)C1=C(C)Nc2nc3ccc(I)cc3c(=O)n2C1c1ccc(Cl)cc1` (centres unmarked) [methyl 4-(4-chlorophenyl)-8-iodo-2-methyl-6-oxo-1,6-dihydro-4H-pyrimido[2,1-b]quinazoline-3-carboxylate], in series [5], the “larvicidal activity (in words)” value is “significantly stronger than temephos”.

`Cc1nc2ccccc2c(=O)n1CC(=O)Nc1ccccc1` [4h, 2-(2-Methyl-4-oxoquinazolin-3(4H)-yl)-N-phenylacetamide]: the LC90 in series [3] (96 h exposure) was >50 (96 h) μg/mL. In addition, the 50% lethal concentration (LC50) in series [3] (96 h) is greater than 50 µg/mL. Also, in series [3] (compared with the other compounds), the “larvicidal activity (in words)” value was “less activity”.

In the case of `Clc1cc(Cl)c2ncnc(SCc3ccc(Cl)nc3)c2c1` [6,8-dichloro-4-(((6-chloropyridine-3-yl)methyl)thio)quinazoline], the mortality rate in series [6] was 85%.

In the case of `CC1(C)C(C=C(Cl)Cl)C1C(=O)OCc1cccc(Oc2ccccc2)c1` (centres unmarked) [permethrin, reference compound], the LC90 in series [3] (24 h exposure) is 0.00246 (0.00192–0.00344) μg/mL. The compound also yielded a 50% lethal concentration (LC50) in series [3] (24 h) of 0.000643 µg/mL (≈ 0.00164 µM).
